The list is not random: actives were taken first. Their share in the collection is about 4.1%.
KCC2 mod = modulates chloride dependent transport by human KCC2 | Q9H2X9 | KCC2 cells, thallium flux FluoZin-2 fluorescence | B-score of Tl+ flux slope (higher = more flux/activation; lower = inhibition) at 10 µM | hit rate 2.2% among 190,000;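 active = thallium flux slope and its plate-corrected score both differing from the plate sample mean at a set confidence after two filtering rounds, in either direction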;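 also: slope of fluorescence scaled to starting intensity during 10 to 20 s after thallium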
KCNK3 block = human KCNK3 channel inhibition, primary screen. O14649. CHO-KCNK3 thallium flux, FluxOR fluorescence; hits give low values. B-score at 10 µM. hit rate 0.84% among 340,000. AID 602410;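 active = B-score under library mean minus 4 SD, starting fluorescence ratio at most library mean plus 5 SD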;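 also: more negative B-score means stronger inhibition of thallium flux through KCNK3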
KCNQ1 inh = inhibitors of human KCNQ1 potassium channel. P51787. CHO-K1 KCNQ1, FluxOR thallium flux fluorescence; hits give high values. B-score at 10 µM. hit rate 1.3% among 310,000. AID 2642;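 active = compounds whose thallium flux B-score, printed positive for inhibition, exceeds three library SD while starting fluorescence stays within three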;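 also: channel opened by potassium depolarization with thallium stimulus after 20 min compound exposure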
KCNK9 inh = blocks the human KCNK9 two-pore domain potassium channel | Q9NPC2 | B-score at 10 µM | HEK293 KCNK9, FluxOR thallium flux fluorescence; hits give low values | hit rate 1.2% among 310,000;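 active = ratio B-score over 3 SD below the library mean, with starting fluorescence within 5 SD of its mean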;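 also: negative B-score means less thallium flux so channel inhibition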
KCNQ1 pot = potentiators or activators of human KCNQ1 potassium channel; CHO-K1 KCNQ1, thallium flux FluxOR fluorescence; hits give high values; B-score at 10 µM; hit rate 0.35% among 310,000; AID 2648;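 active = fluorescence ratio B-score, a plate-corrected score, at least three library SD, with initial intensity B-score within 5 SD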
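System: CHO-K1 cells stably expressing KCNQ1 / Medium: assay buffer for compound exposure, DMSO matched across wells / Reagent: thallium- and potassium-containing depolarizing buffer / Compound: one concentration, matched DMSO / Incubation: 20 min compound pretreatment at room temperature / Measured by: kinetic FluxOR fluorescence, 10 s baseline plus 110 s post-stimulus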
hERG protect = hERG (human) protection from proarrhythmic block. Q12809. AID 1511. activation (rescue from dofetilide block), less the hit threshold, % at 10 µM. CHO-hERG, FluxOR thallium flux, dofetilide IC70 present. hit rate 0.51% among 310,000;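 active = activation above the mean of controls blocked by dofetilide plus 5 SD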;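 also: thallium influx through hERG after potassium depolarization seen as dye fluorescence rise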
KCNK9 block conf = confirmation of human KCNK9 potassium channel inhibitors | shares compounds with KCNK9 inh | hit rate 43% among 4,900 | AID 492992 | HEK293 KCNK9 cells, FluxOR thallium flux fluorescence | inhibition, % at 10 µM;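 active = thallium signal inhibited by more than 5 SD of the compound-free buffer control wells, on both duplicate plates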;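 also: 0% = assay buffer control wells without compound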
Kir2-1 spec = mouse Kir2.1 off-target activity of KCNK9 modulators | shares compounds with KCNK9 inh | Kir2.1 cells, FluxOR thallium flux fluorescence | inhibition, % at 10 µM | hit rate 4% among 4,900 | AID 492993;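 active = thallium signal drop more than 5 SD beyond the mean of the no-compound control wells, seen in both duplicate plates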;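 also: signal is fluorescence rise after thallium addition divided by baseline fluorescence; plate controls were assay buffer only for no effect and full block by chlorpromazine control for full effect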
KCNK9 uninduced = second check of KCNK9 modulator effects in non-induced HEK293 cells; hit rate 40% among 4,900; shares compounds with KCNK9 inh; inhibition, % at 10 µM; FluxOR thallium flux;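 active = thallium signal drop beyond 5 SD of the untreated control mean, on both duplicate plates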;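 also: plate controls were buffer only IC0 wells for no effect and SID17386958 at its maximal inhibitory level for full effect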
* hit, by the source's call.

How did CCOC(=O)c1nn(-c2ccccc2F)c(-c2ccccc2)c1C(=O)c1ccccc1 do in these assays?
KCC2 mod: 0.16; KCNK3 block: inactive; KCNQ1 inh: inactive; KCNK9 inh: -11*; KCNQ1 pot: inactive; hERG protect: -7; KCNK9 block conf: 56%*; Kir2-1 spec: inactive; KCNK9 uninduced: inactive

How did Cc1ccc(S(=O)(=O)CCC(=O)OCC(=O)NC(C)c2ccccc2)cc1 (stereo not drawn) do in these assays?
KCNK3 block: inactive

What do the screens show for `COCCN1C(=O)/C(=C/c2ccc(Oc3ccc([N+](=O)[O-])cn3)c(OC)c2)SC1=Nc1ccccc1`?
KCC2 mod: 1.2; KCNK3 block: inactive; KCNQ1 inh: inactive; KCNK9 inh: inactive; KCNQ1 pot: inactive; hERG protect: -7; KCNK9 block conf: inactive; Kir2-1 spec: inactive; KCNK9 uninduced: inactive

What do the screens show for `CCc1[nH]nc(C(=O)N/N=C/c2ccncc2)c1C`?
KCNK3 block: inactive; KCNQ1 inh: inactive; KCNK9 inh: inactive; KCNQ1 pot: inactive; hERG protect: -12

Results for O=C(COc1ccccc1-c1ccccc1)N/N=C/c1cccc2ccccc12 ?
KCC2 mod: -0.23; KCNK3 block: inactive; KCNQ1 inh: inactive; KCNK9 inh: inactive; KCNQ1 pot: inactive; hERG protect: -2

How did CC(C)C[C@H](NC(=O)OC(C)(C)C)C(=O)N/N=C/C1=Cc2ccccc2OC1C (stereo partly drawn) do in these assays?
KCC2 mod: -0.55; KCNK3 block: inactive; KCNQ1 inh: inactive; KCNK9 inh: -11*; KCNQ1 pot: inactive; hERG protect: -10; KCNK9 block conf: 68%*; Kir2-1 spec: inactive; KCNK9 uninduced: 32%*

Results for COc1ccc(OCCOc2ccc(/C=C3\C(=N)N4N=C(C)SC4=NC3=O)cc2)cc1 ?
KCNK3 block: inactive

What do the screens show for `COc1cc(C)ccc1OCCOCCOc1cc(C)c(C)cc1Br`?
KCC2 mod: -0.76; KCNK3 block: inactive; KCNQ1 inh: inactive; KCNK9 inh: inactive; KCNQ1 pot: inactive; hERG protect: -11; KCNK9 block conf: inactive; Kir2-1 spec: inactive; KCNK9 uninduced: inactive

What do the screens show for `Cc1cccc(N2CCN(C(=O)CCCn3c(=O)c4cccn4c4cccnc43)CC2)c1C`?
KCNK3 block: inactive; KCNQ1 inh: inactive; KCNK9 inh: inactive; KCNQ1 pot: inactive; hERG protect: -10

What do the screens show for `COc1cccc(NC(=O)COC(=O)/C=C/c2c(C)nn(-c3ccccc3)c2C)c1`?
KCNK3 block: inactive

Results for CCOC(=O)C1CCN(C(=O)c2cc3cc(C)ccc3[nH]2)CC1 ?
KCNK3 block: inactive; KCNQ1 inh: inactive; KCNK9 inh: inactive; KCNQ1 pot: inactive; hERG protect: -2

What do the screens show for `CNNCc1ccc(C(=O)NC(C)C)cc1`?
KCNK3 block: inactive; KCNQ1 inh: inactive; KCNK9 inh: inactive; KCNQ1 pot: inactive; hERG protect: -4

What do the screens show for `CCCCN1CC(COCc2ccccc2)Oc2ccccc2S1(=O)=O` (stereo not drawn)?
KCNK3 block: inactive

Results for CCCc1nc2ccc(NC(C)=O)cc2c(=O)n1Cc1cccc(Cl)c1 ?
KCNK3 block: inactive; KCNQ1 inh: inactive; KCNK9 inh: inactive; KCNQ1 pot: inactive; hERG protect: -9

What do the screens show for `COC(=O)N/N=C/c1c(C)nn(-c2cccc(Cl)c2)c1Cl`?
KCC2 mod: 1.1; KCNK3 block: inactive; KCNQ1 inh: inactive; KCNK9 inh: -8.3*; KCNQ1 pot: inactive; hERG protect: -6; KCNK9 block conf: 42%*; Kir2-1 spec: inactive; KCNK9 uninduced: 28%*

What do the screens show for `O=C(c1ccc2c3c(cccc13)CC2)C1CCCN(Cc2cccnc2)C1` (stereo not drawn)?
KCC2 mod: -0.73; KCNK3 block: inactive; KCNQ1 inh: inactive; KCNK9 inh: inactive; KCNQ1 pot: inactive; hERG protect: -13; KCNK9 block conf: inactive; Kir2-1 spec: inactive; KCNK9 uninduced: inactive

How did CCc1noc(C)c1C(=O)N1CCOCC1 do in these assays?
KCC2 mod: 0.26; KCNK3 block: inactive; KCNQ1 inh: inactive; KCNK9 inh: inactive; KCNQ1 pot: inactive; hERG protect: -11

What do the screens show for `COc1cccc(N2CC(C(=O)Nc3c(C(N)=O)oc4ccccc34)CC2=O)c1` (stereo not drawn)?
KCNK3 block: inactive; KCNQ1 inh: inactive; KCNK9 inh: inactive; KCNQ1 pot: inactive; hERG protect: -12

How did [2H]C([2H])(CCOS(N)(=O)=O)c1ccccc1 do in these assays?
KCNK3 block: inactive; KCNQ1 inh: inactive; KCNK9 inh: inactive; KCNQ1 pot: inactive; hERG protect: -4

How did O=C(OC1C2CCC1C1CN(CCc3ccccc3)CC12)c1ccccc1 (stereo not drawn) do in these assays?
KCC2 mod: 0.56; KCNK3 block: inactive; KCNQ1 inh: inactive; KCNK9 inh: inactive; KCNQ1 pot: inactive; hERG protect: -15; KCNK9 block conf: inactive; Kir2-1 spec: inactive; KCNK9 uninduced: inactive

How did COC(=O)c1sc(-c2ccc(C(C)(C)C)cc2)cc1NC(=O)c1ccccc1C(=O)O do in these assays?
KCC2 mod: -1.7; KCNK3 block: inactive; KCNQ1 inh: inactive; KCNK9 inh: inactive; KCNQ1 pot: inactive; hERG protect: -26; KCNK9 block conf: inactive; Kir2-1 spec: inactive; KCNK9 uninduced: inactive

How did CC(C)(C)c1ccc(-c2n[nH]c(=S)n2Cc2ccccc2)cc1 do in these assays?
KCNK3 block: inactive; KCNQ1 inh: inactive; KCNK9 inh: inactive; KCNQ1 pot: inactive; hERG protect: -10

Results for COc1cc(Cl)c(C)cc1Nc1ncccn1 ?
KCNK3 block: inactive; KCNQ1 inh: inactive; KCNK9 inh: inactive; KCNQ1 pot: inactive; hERG protect: -3
